Screening data deposited in PubChem BioAssay by several laboratories.
CSN inh = inhibitors of human CSN-mediated cullin deneddylation. 360,000 tested, 0.38% active. inhibition, % at 12.5 µM. AID 651999. Q92905. Purified CSN, SCF-Nedd8-OG deneddylation, fluorescence polarization;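 active = pattern-corrected inhibition above about 35%, with an unprinted fluorescence ratio check between 0.5 and 1.5, limit read from the data, passing the limit was not always enough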;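 note: 0% = enzyme with substrate and 100% = substrate without enzyme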
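Material: human Csn5 produced in HEK293T cells; Input: enzyme 0.24 nM; Reagent: SCFSkp2-Nedd8OG substrate at 10 nM final; Dosing: 12.5 µM compound; Incubation: 90 min reaction at room temperature; Detection: fluorescence polarization of the substrate; Evaluation: % inhibition of substrate cleavage by Csn5; Control set: substrate-only high control, full reaction low control.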
PKA-R1A activ = PKA-R1A complex activation; PKA-R1A dissociation, Cy5-IP20 fluorescence polarization; scaled: DMSO 0%, 113 µM cGMP 100%; activation, % at 11.4 µM; 340,000 tested, 0.083% active;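 active = percent activation above the mean of all tested compounds plus 3 SD, cut at about 19% in these data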;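 note: higher means more PKAc released from R1A so a rise in polarization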
TPT1 inh = C. albicans TPT1 enzyme inhibition. inhibition, % at 5 µM. 300,000 tested, 0.81% active. recombinant caTPT1, FP RNA substrate dephosphorylation;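 active = inhibition above the mean of all tested compounds plus 3 SD, set per screening campaign, cut at about 24% in these data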;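 note: plate controls were DMSO alone for no effect and ferristatin control at 100 nM for full effect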
Rpn11 block = blocks the human proteasome subunit Rpn11; O00487; human 26S proteasome, Ub4-pepOG fluorescence polarization; 20S core pre-blocked with epoxomicin; calls only at 20 µM; 360,000 tested, 0.59% active;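 active = inhibition at 20 µM, scaled to each plate's controls, above about 33%, limit read from the data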
HNF4A DNA FP = change in binding of human HNF4 alpha to DNA. P41235. HNF4a-FITC DNA binding, fluorescence polarization, 1 h. activity change, % at 10 µM. 360,000 tested, 0.3% active; in the data active = activity change above about 30%, passing the limit was not always enough
PKA-R2B activ = activates the human PKA-R2B holoenzyme complex; PKA-R2B holoenzyme dissociation, Cy5-IP20 fluorescence polarization; R2B truncated from residue 108, S112A mutant; 0% DMSO only, 100% 113 µM cGMP; activation, % at 11.4 µM; 340,000 tested, 0.079% active;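 active = activation above a cutoff set at the mean over all compounds plus 3 SD, cut at about 18% in these data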;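 note: higher means more holoenzyme dissociation and a rise in polarization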
Target sequence (P31323 whole entry, looked up, other chains not shown, the tested form may be a part): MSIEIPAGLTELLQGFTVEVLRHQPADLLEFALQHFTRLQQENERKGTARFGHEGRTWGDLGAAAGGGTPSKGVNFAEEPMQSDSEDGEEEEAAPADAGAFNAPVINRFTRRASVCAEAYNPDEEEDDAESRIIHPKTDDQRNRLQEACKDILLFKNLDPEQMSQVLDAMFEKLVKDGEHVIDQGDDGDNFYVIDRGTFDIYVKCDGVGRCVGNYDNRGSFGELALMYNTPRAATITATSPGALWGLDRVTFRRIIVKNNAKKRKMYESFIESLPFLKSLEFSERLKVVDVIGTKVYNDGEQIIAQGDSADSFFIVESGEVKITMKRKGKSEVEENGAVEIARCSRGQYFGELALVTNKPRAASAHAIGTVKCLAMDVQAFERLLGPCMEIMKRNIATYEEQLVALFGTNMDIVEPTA
Active calls of the source: *; i = inactive; / = no result given; + = active, no number. Compounds with a hit are over-represented: about 1.6% of the library has one in this group of screens.

SMILES	CSN inh	PKA-R1A activ	TPT1 inh	Rpn11 block	HNF4A DNA FP	PKA-R2B activ
CC(C)C1C(=O)CC(c2ccccc2)NC1c1ccccc1 (stereo unspecified)	1	-9	-3	i	38*	-2
COc1ccc(C(C#N)=Cc2ccccc2OC)cc1	2	0	/	i	0	-3
c1ccc(CSc2nnc3ccc(-c4ccncc4)nn23)cc1	4	3	1	i	2	-1
CCNC(=O)C(=O)NCC(c1cccs1)S(=O)(=O)c1ccc(C)cc1 (stereo unspecified)	1	-6	2	i	2	-5
O=C1c2ccccc2C(=O)c2c(NCc3cccnc3)cccc21	2	-2	-2	i	5	3
O=C(NN1C(=O)/C(=C/c2cccc(O)c2)SC1=S)c1ccccc1O	-5	-14	1	i	3	-3
Cc1ccccc1Cn1c(=N)n(CC(=O)c2ccc([N+](=O)[O-])cc2)c2ccccc21	5	0	-2	/	43*	-12
O=C(O)c1ccc(-n2cccc2/C=C2/NC(=O)N(c3cccc(Cl)c3)C2=O)cc1	35	-10	/	/	-66	9
CN1/C(=C/C=C(C#N)C#N)C=Cc2ccccc21	72	5	6	/	138	8
CN(C)CCCNC(=O)C[C@H]1C[C@H](C(=O)N2CCCCC2)[C@@]2(CCc3ccccc3)c3[nH]c4cc(-c5ccco5)ccc4c3CCN2C1=O	2	2	/	i	-3	-1
CC(Cc1ccccc1)C(=O)N[C@@H](CO)Cc1ccccc1 (stereo partly specified)	2	6	-1	i	-2	-1
O=C(COC(=O)C1CCN(S(=O)(=O)c2ccc3c(c2)OCCO3)CC1)Nc1cccc2ccccc12	-10	-3	0	i	2	-3
O=C(CNCCc1ccccc1)N1CCc2ccccc2C1	5	-1	-5	i	4	-9
O=C(CN1CCCCC1)Nc1ccccc1	4	6	-1	i	-24	1
COCCNC(=O)C1CCCN(S(=O)(=O)c2ccc3c(c2)CC(C)N3C(=O)C2CC2)C1 (stereo unspecified)	5	-2	-5	i	3	6
COc1ccc2c(CN3CCN(c4ccccc4F)CC3)cc(=O)oc2c1	100*	/	/	i	-2	/
COc1ccc(Nc2nc(Cl)c(C=O)s2)cc1	41*	5	11	/	88*	-3
COc1ccc(OCCSc2nnc(CCNC(=O)c3ccc(Cl)c(Cl)c3)n2C)cc1	4	-10	-4	i	-6	-15
COc1cc(C(C)=O)ccc1OCC(=O)N1CCc2ccccc2C1	92*	-7	2	i	1	10
Cc1cccc(N2CCN(C(=O)Cn3sc4nc(C)cc(C)c4c3=O)CC2C)c1 (stereo unspecified)	7	0	25*	i	5	-1
O=c1c2ccccc2nnn1CCc1ccccc1	3	2	/	i	-2	-4
CCn1c2ccccc2c2cc(NC(=O)COC(=O)c3ccc(NC(=O)CC#N)cc3)ccc21	43*	13	3	i	-9	-7
NC1=NC(=O)C(=Cc2ccccc2)S1	2	5	/	i	11	-13
COc1ccc(S(=O)(=O)N2CCOCC2)cc1NC(=O)Cn1nnc2ccccc2c1=O	-4	3	3	i	0	-1
COc1ccc(C(=O)Nc2ccc(-c3nnn(CC(=O)N4CCN(C(=O)c5ccco5)CC4)n3)cc2)cc1	80*	-11	2	i	7	-7
SMILES	CSN inh	PKA-R1A activ	TPT1 inh	Rpn11 block	HNF4A DNA FP	PKA-R2B activ
Clc1cc(Cl)c2nc(N3CCCC3)sc2c1	41*	-3	0	i	-3	3
C=CC[n+]1c(/C=C2\C=Cc3cc(C)ccc3N2CC)ccc2ccccc21	18	-5	6	i	38*	-3
S=c1[nH]nc(-c2ccc3ccccc3n2)o1	113*	6	3	i	1	2
COC(C[C@@H]1O[C@@H]1[C@H](O)[C@@H](C)OCc1ccccc1)OC	2	-3	-5	i	-2	-11
Cn1c(=O)n(C)c2cc(/C=C(/C#N)C(=O)NCc3ccco3)ccc21	-3	-11	1	i	-3	5
Cc1cccc(C)c1NC(=O)C(c1ccnc2ccccc12)n1c(=O)c(-c2ccco2)nc2ccccc21 (stereo unspecified)	21	/	/	/	44*	/
Cc1cc(N)nc(SCC(=O)N2C(C)CCCC2C)n1 (stereo unspecified)	3	-2	1	i	2	-3
Cc1cc2nc(-c3cccc(Br)c3)c(CC(C)(C)C)n2c(C)c1Br	132*	/	/	i	1	/
Cc1cccc(CNc2ccc(S(=O)(=O)N3CCCCC3)cc2)c1	62*	6	/	i	0	0
N#CC(C(=O)NCc1ccccc1)c1nc2ccccc2nc1N1CCCC1 (stereo unspecified)	-82	-7	18	/	27	-3
CC1(C)C(/C=C/C=C/C=C/C=C2\N(CCCCS(=O)(=O)O)c3ccc4ccccc4c3C2(C)C)=[N+](CCCCS(=O)(=O)[O-])c2ccc3ccccc3c21	83	-7	75*	i	-25	-2
Cc1cccc(C(=O)NCCNc2nc3cc(C)c(C)cc3cc2C)c1	6	-3	2	i	60*	-4
CCCN1CCN(CCCNC(=S)Nc2ccc(OC)cc2)CC1	-8	-4	-4	i	-4	-8
O=S(=O)(NC1CCN(S(=O)(=O)c2ccc3c(c2)OCCO3)C1)c1c(F)cccc1F (stereo unspecified)	-1	0	/	i	-6	1
CCOC(=O)N1CCN(C(=O)C2CCCN(S(=O)(=O)c3c(C)cc(C)cc3C)C2)CC1 (stereo unspecified)	4	-9	-1	i	1	-8
Cc1c2cnn(-c3ccccc3)c(=O)c2c(C)n1CCCC(=O)NCCN1CCN(C)CC1	-1	-1	-3	i	12	4
CC[C@]12c3[nH]c4ccccc4c3CCN1C(=O)C(CC(=O)NCCCn1ccnc1)C[C@@H]2C(=O)N1CCN(C(=O)c2ccco2)CC1 (stereo partly specified)	-2	-4	/	i	2	3
CC1(C(=O)NS(=O)(=O)Cc2cccc(Cl)c2)CCN1C(=O)Cc1cccs1 (stereo unspecified)	71*	/	/	i	4	/
COc1cccc(C(=O)/C=C/Nc2ccc(S(=O)(=O)Nc3onc(C)c3C)cc2)c1	-9	-3	-3	i	85*	-8
O=C(C[n+]1ccc(CCSc2ccc(F)cc2)cc1)c1ccccc1	105*	1	15	+	128	-4
CCN1C(=O)S/C(=C/c2ccc(Sc3nc4ccccc4[nH]3)o2)C1=O	10	-15	0	i	102*	-6
CC(C)(C)NS(=O)(=O)c1ccc(NC(=O)C(Sc2ccccc2)c2ccccc2)cc1 (stereo unspecified)	2	2	-1	i	5	0
Nc1c(C(=O)N/N=C/c2ccc(Cl)cc2)cnn1-c1ccccc1	119*	-8	1	i	2	-3
